Each structure is given as a SMILES string. pIC50: −log10 of the molar value. Square brackets hold non-standard residues; d marks the D form. Peptide text beside a SMILES is read from it. Phe(4-Cl) = N[C@@H](Cc1ccc(Cl)cc1)C(=O)O

One experiment is filed under the species Rattus norvegicus. The experiment in a line: Compound was tested for inhibition against [3H]raclopride to Rat brain membranes. In kind it is functional, Membrane. An outline of the steps:
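Rat brain membranes (male Wistar, 250–300 g; 0.8 mg protein) in 5 mM Tris-HCl pH 7.4, incubated with 2.5 nM [3H]raclopride for 60 min at 22 °C alongside 9–12 peptide concentrations (10⁻¹⁰–10⁻⁴ M). Nonspecific binding defined with 10 μM (+)butaclamol. IC50 by nonlinear least-squares fit; mean ± SE of ≥3 experiments run in duplicate.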

The species entered for experiment [1] is Mus musculus. Description: Compound was tested for antinociceptive potency using mouse writhing pain assay. In kind it is functional. An outline of the steps: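 Male Swiss Webster mice, 20–25 g, given peptide icv (10 μL in sterile water) or i.v.; 5 min later 1.0% AcOH (10 mL/kg) i.p. Doses 0, 0.25–50 nmol. Writhes counted for 10 min; % analgesia relative to vehicle controls, 10 mice per dose. AD50 and potency ratio with 95% CL by Litchfield–Wilcoxon.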
In general terms: An intraperitoneal irritant provokes the stretching counted in writhing tests.

The subject of experiment [2] is Mus musculus. The experiment in a line: Lack of Motor Effect measured as the time taken by the mice to remain on the rotarod after 30 min interval of icv administration of compound. The format is functional. An outline of the steps:
(§1)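 Male Swiss Webster mice pre-screened on a 2.5 cm rod at 8 rpm (two 1-min rounds; fallers excluded). Peptides (10 or 2.5 nmol) or water vehicle given icv, then mice placed on the rod for 2 min. Time on rod recorded as mean ± SE, groups of 10; Student's t-test.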
(The rotarod test checks motor coordination on a turning rod.)

Experiment [3] deals with Mus musculus. Description: Lack of Motor Effect measured as the time taken by the mice to remain on the rotarod after 15 min interval of icv administration of compound. The format is functional. In outline:
as §1

Experiment [4] deals with Mus musculus. Description: Lack of Motor Effect measured as the time taken by the mice to remain on the rotarod after 60 min interval of icv administration of compound. The format is functional. An outline of the steps:
as §1

Compound `NC(=O)CC[C@@H]1NC(=O)CNC(=O)[C@H](CCCN=C(N)N)NC(=O)[C@H](Cc2ccc(O)cc2)NC1=O` showed a pIC50 in the experiment filed under Rattus norvegicus of 5.31. Moreover, the AD50 in the experiment filed under Mus musculus [1] is on record as 2.26 nmol mouse-1.

`NC(=O)CC[C@H]1NC(=O)CNC(=O)[C@@H](CCCN=C(N)N)NC(=O)[C@H](Cc2ccc(O)cc2)NC1=O` gave a pIC50 in the experiment listed under Rattus norvegicus of 5.17. In the experiment listed under Mus musculus [1], this compound returned an AD50 of 4.21 nmol mouse-1.

`N=C(N)NCCC[C@H]1NC(=O)[C@H](Cc2ccc(O)cc2)NC(=O)[C@H](Cc2ccc(N)cc2)NC(=O)CNC1=O` [listing 1 of 2 here] had a pIC50 in the experiment listed under Rattus norvegicus of 5.45.

With `N=C(N)NCCC[C@H]1NC(=O)[C@H](Cc2ccc(O)cc2)NC(=O)[C@H](Cc2ccc(N)cc2)NC(=O)CNC1=O` [listing 2 of 2 here], the AD50 in the experiment listed under Mus musculus [1] was determined as 2.52 nmol mouse-1.

For the compound `C[C@@H]1NC(=O)CNC(=O)[C@@H](CCCN=C(N)N)NC(=O)[C@H](Cc2ccc(O)cc2)NC1=O` [listing 1 of 2 here], in the experiment listed under Rattus norvegicus, the pIC50 is 5.63.

On to `C[C@@H]1NC(=O)CNC(=O)[C@@H](CCCN=C(N)N)NC(=O)[C@H](Cc2ccc(O)cc2)NC1=O` [listing 2 of 2 here], for which the figures for the Time with Mus musculus [2], in the experiment on Mus musculus [3] and in the experiment with Mus musculus [4] were 120, 107 and 120, respectively. This compound also gave an AD50 in the experiment filed under Mus musculus [1] of 1.35 nmol mouse-1.

`NC(=O)CC[C@H]1NC(=O)CNC(=O)[C@H](CCCN=C(N)N)NC(=O)[C@H](Cc2ccc(O)cc2)NC1=O`: in the experiment listed under Rattus norvegicus, the pIC50 is 5.39. The same compound returned an AD50 in the experiment listed under Mus musculus [1] of 3.65 nmol mouse-1.

`C[C@@H]1NC(=O)[C@@H](CCC(N)=O)NC(=O)CNC(=O)[C@H](CCCN=C(N)N)NC1=O` gave a pIC50 in the experiment filed under Rattus norvegicus of 4.90. Also, the AD50 in the experiment listed under Mus musculus [1] was 7.05 nmol mouse-1.

In the experiment listed under Mus musculus [1], `C[C@@H]1NC(=O)[C@@H](CCC(N)=O)NC(=O)CNC(=O)[C@@H](CCCN=C(N)N)NC1=O` registered an AD50 of 13.3 nmol mouse-1.

As for `C[C@H](NC(=O)[C@H](CCC(N)=O)NC(=O)CN)C(=O)N[C@@H](CCCN=C(N)N)C(=O)O` (H-GQAR-OH), in the experiment listed under Mus musculus [1], the AD50 is 3.42 nmol mouse-1.

Take `NCC(=O)N[C@@H](CCC(N)=O)C(=O)NCC(=O)N[C@@H](CCCN=C(N)N)C(=O)O` (H-GQGR-OH): the AD50 in the experiment filed under Mus musculus [1] was determined as 25.9 nmol mouse-1.

With `N=C(N)NCCC[C@H]1NC(=O)[C@H](Cc2ccc(O)cc2)NC(=O)[C@H](Cc2ccc(Cl)cc2)NC(=O)CNC1=O` (cyclo(G[Phe(4-Cl)]Y[dR])) [listing 1 of 2 here], the negative-log IC50 (pIC50) in the experiment listed under Rattus norvegicus was 6.05.

As for `N=C(N)NCCC[C@H]1NC(=O)[C@H](Cc2ccc(O)cc2)NC(=O)[C@H](Cc2ccc(Cl)cc2)NC(=O)CNC1=O` (cyclo(G[Phe(4-Cl)]Y[dR])) [listing 2 of 2 here], the Time with Mus musculus [2] is listed as 115.8; in the experiment on Mus musculus [3], 104.1; in the experiment with Mus musculus [4], 110.2. In addition, the AD50 in the experiment filed under Mus musculus [1] is reported as 0.17 nmol mouse-1.

One may read the pIC50 as −log10 of the IC50, conventionally taken in molar units. Read a high pIC50 as a small IC50.
